Source: PubChem BioAssay
TAAR1 agonist: agonists of human TAAR1; 0.99% of 360,000 active; CHO RD-HGA16 TAAR1, Fluo-8 calcium fluorescence; vehicle wells 0%, saturating PEA agonist 100%; activation, % at 3 µM; Q96RJ0;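 active means activation above the mean activation of all test compounds in the run plus 3 SD, cut at about 38% in these data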
Target sequence (Q96RJ0 whole entry, looked up): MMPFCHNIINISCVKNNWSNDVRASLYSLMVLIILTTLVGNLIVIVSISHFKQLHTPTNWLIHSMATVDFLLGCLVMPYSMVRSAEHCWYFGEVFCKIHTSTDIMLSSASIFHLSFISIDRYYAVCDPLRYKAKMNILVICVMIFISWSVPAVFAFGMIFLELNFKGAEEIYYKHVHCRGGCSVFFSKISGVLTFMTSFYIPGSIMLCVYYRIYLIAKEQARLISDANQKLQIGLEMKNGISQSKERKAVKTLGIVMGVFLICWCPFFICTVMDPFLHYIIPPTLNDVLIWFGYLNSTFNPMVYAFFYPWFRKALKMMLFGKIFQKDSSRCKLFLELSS
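Assay system: CHO-derived RD-HGA16 cells with stable Gα16 and human TAAR1; timing: 17-24 h seeding, 75 min 37 °C dye, 30 min RT; read-out: % activation from peak over basal fluorescence ratio, DMSO-to-PEA scaled; measured by: kinetic Fluo-8 calcium fluorescence; benchmarks: low control DMSO, high control PEA (EC100); doses: 3 µM single concentration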
OX1R antag-1: blocks the human orexin 1 receptor; CHO/OX1R cells, Fluo-8 calcium fluorescence, orexin A; O43613; inhibition, % at 5 µM; 0.43% of 330,000 active;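 active means inhibition above its plate's threshold, mean inhibition of all tested compounds on the plate plus 3 SD, cut at about 37% in these data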
TAAR1 antag: antagonists of human TAAR1. inhibition, % at 3 µM. Q96RJ0. AID 624466. 1.5% of 360,000 active. CHO RD-HGA16 TAAR1, Fluo-8 calcium fluorescence, antagonist;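 active means inhibition above a per-plate cutoff, the mean inhibition of test compounds on that plate plus 3 SD, cut at about 49% in these data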
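Material: RD-HGA16 CHO cells with stable hTAAR1 and Gα16; Dosing: single nominal final test compound concentration of 3 µM; Schedule: seeding 17-24 h prior, 75-min 37 °C, 30-min RT dye loading; Detection: kinetic Fluo-8 calcium fluorescence measurement; Measure: % inhibition from peak post-agonist over basal fluorescence ratio; Benchmarks: vehicle and agonist controls.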
OX1R antag-2: antagonists of human orexin 1 receptor (OX1R); O43613; OX1R-expressing cells, FRET antagonist read-out; inhibition, % at 6.6 µM; 1.8% of 330,000 active; in the data active means inhibition mostly above about 38%, no sharp cut-off; inactive means mostly below about 40%
CHO parental Ca: counter-screen: ATP calcium response change in parental CHO cells. parental CHO-K1, ATP-induced calcium, Fluo-8 fluorescence. inhibition, % at 5.6 µM. 0.63% of 330,000 active. AID 463079;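 active means inhibition above that plate's mean sample inhibition plus 3 SD, cut at about 26% in these data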
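Assay system: untransfected parental CHO cell line. Also added: ATP agonist challenge. Dosing: one dose, 5.6 µM nominal. Measured by: Fluo-8 fluorescence. Read-out: % inhibition. Benchmarks: ATP wells versus no-ATP DMSO wells. Repeats: no replicates.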
OX1R HTRF confirm: confirmation of human orexin 1 receptor antagonists, HTRF format; shares compounds with OX1R antag-2; inhibition, % at 6.6 µM; 49% of 1,800 active; OX1R-expressing cells, HTRF antagonist assay; in the data active means inhibition above about 55%;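 further: CHO cells expressing OX1R stimulated with orexin A at about EC80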
CHO-K1 HTRF: counter-screen: parental CHO-K1 HTRF response. shares compounds with OX1R antag-2. 48% of 1,800 active. inhibition, % at 6.6 µM. parental CHO-K1 cells, HTRF counterscreen; in the data active means inhibition above about 17%
Numbers stand for hits; n = inactive; x = no result shown; + = active, no number. Rows were chosen to be rich in hits. Some 3.9% of all compounds tested hit in one or more screens of this group.

SMILES	TAAR1 agonist	OX1R antag-1	TAAR1 antag	OX1R antag-2	CHO parental Ca	OX1R HTRF confirm	CHO-K1 HTRF
O=C(NCc1ccccc1)[C@H]1CCCN1C(=O)[C@H]1CCCN1C(=O)c1ccc(F)cc1F	n	x	n	x	x	x	x
Cc1noc(C)c1CS(=O)(=O)c1ccc([N+](=O)[O-])cc1	n	n	n	107	n	58	58
Cc1ccc2nc(-c3ccc4c(c3)OCCO4)cn2c1	n	n	n	n	n	x	x
COCCNCC(=O)Nc1ccc(C)c(S(=O)(=O)N2CCCCC2)c1	n	n	n	100	n	n	n
CCc1nc2ccc(C(=O)NCc3ccc(OC)cc3)cn2c1N(C)C(=O)Cc1ccccc1	n	x	n	x	x	x	x
COc1ccc2cc3cc(C(=O)NCCCN4CCOCC4)oc3nc2c1	n	n	n	135	n	56	35
CCOC(=O)C1=C(COC(=O)c2ccc(Br)c(S(=O)(=O)N3CCOCC3)c2)NC(=O)NC1C (stereo not given)	n	x	n	x	x	x	x
CCCC(=O)OCCNc1cc(Sc2nccn2C)c2nonc2c1[N+](=O)[O-]	n	n	n	91	n	72	60
CCC(Oc1ccccc1)C(=O)Nc1ncc([N+](=O)[O-])s1 (stereo not given)	n	n	n	79	n	n	n
CC(C)N(C(=O)Cn1cnc2cc([N+](=O)[O-])ccc2c1=O)C(C)C	x	n	x	141.4	n	n	92.7
O=C(O)c1ccc(NC2=C(Cl)C(=O)c3ccccc3C2=O)cc1	n	n	n	84	n	70	34
COc1cc(N=c2oc3c(C)ncc(CO)c3cc2C(N)=O)cc(OC)c1OC	n	n	n	121	n	55	58
COc1ccc(NC(=O)CSc2nnnn2C)c([N+](=O)[O-])c1	n	n	n	117	n	n	46
COc1ccccc1Cn1c(=S)[nH]c2cc(C(=O)N3CCCC(C)C3)ccc2c1=O (stereo not given)	n	x	n	x	x	x	x
O=C(CCCOc1ccccc1)Nc1nc2ccccc2[nH]1	n	n	n	n	n	x	x
CC1(C(=O)NS(=O)(=O)C2CC2)CCCN(C(=O)c2cccs2)C1 (stereo not given)	n	x	n	x	x	x	x
CCn1c(SCc2nc(-c3cccs3)no2)nnc1-c1c[nH]c2ccccc12	n	n	50	81	n	n	n
O=C(CSc1ncnc2nc[nH]c12)c1ccc2ccccc2c1	n	n	n	84	n	n	n
N=c1c(C(=O)NC2CCCC2)cc2c(=O)n3ccccc3nc2n1CCN1CCOCC1	n	n	n	101.6	n	n	43.0
COCCn1c(SCC(=O)Nc2ccccc2)nc2c(oc3ccccc32)c1=O	n	n	n	n	n	x	x
C=CCOc1ccc(CNc2ccc3[nH]c(=O)[nH]c3c2)cc1OCC	n	n	n	112	n	n	n
C=CC[C@@H](CC(=O)N(CCO)Cc1ccccc1)C(=O)N[C@H](COC(=O)[C@H](CC=C)CC(=O)OC(C)(C)C)Cc1c[nH]c2ccccc12	n	n	n	n	n	x	x
NS(=O)(=O)c1ccc(NC(=S)Nc2ccc(S(=O)(=O)N3CCCC3)cc2)cc1	n	n	n	n	n	x	x
Cc1ccc([N+](=O)[O-])cc1NC(=O)c1ccccc1	n	n	n	n	n	x	x
N#Cc1cc([N+](=O)[O-])ccc1Oc1ccc(-c2nnco2)cc1	n	n	n	79	n	n	42
O=C(Nc1ccc2oc(-c3ccccc3)nc2c1)C1CCCO1 (stereo not given)	n	n	n	98.0	n	n	n
COc1cc(O)oc1C=Nc1ccc(C(F)(F)F)cc1	n	n	n	n	n	x	x
Brc1ccc(N2O[C@H]3C=C[C@@H]2C3)nc1	n	x	n	x	x	x	x
COc1ccc(-c2nc3ccc(Br)cn3c2CC(C)(C)C)cc1OC	n	x	n	x	x	x	x
CC(C)(C)c1ccc(-c2nnc(SC3CCOC3=O)n2Cc2ccccc2)cc1 (stereo not given)	n	n	n	84.2	n	n	n
